# Bioassay records as filed in PubChem.
# IMP-1 inh: blocks Pseudomonas aeruginosa IMP-1 metallo-beta-lactamase | purified IMP-1, nitrocefin hydrolysis, epi-absorbance fluorescence | 0.45% of 290,000 active | inhibition, % at 5.6 µM;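 active = inhibition above the mean plus 3 SD of all compounds in the same screening run, cut at about 4.5% in these data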;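 also: 0% = IMP-1 with DMSO and 100% = DMSO wells lacking enzyme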
#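 System: Purified recombinant IMP-1 metallo-beta-lactamase enzyme | Measured by: Fluorescence quenching readout, ex 480/em 530 nm | Replication: Singlicate | Incubation: 15 min preincubation plus 25 min reaction at 25 °C | Evaluation: Percent inhibition from optical density relative to buffer-blank wells | Benchmarks: DMSO with and without IMP-1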
# PAFAH1B3 FP inh: inhibitors of human PAFAH1B3 | inhibition, % at 3.39 µM | 0.28% of 340,000 active | AID 492972 | recombinant PAFAH1B3, FP-rhodamine probe, fluorescence polarization | Q15102;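 active = inhibition above the screen-wide average of all tested compounds plus 3 SD, cut at about 25% in these data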;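 also: 0% = enzyme with DMSO only and 100% = wells lacking PAFAH1B3 protein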
# Target sequence (Q15102 whole entry, looked up): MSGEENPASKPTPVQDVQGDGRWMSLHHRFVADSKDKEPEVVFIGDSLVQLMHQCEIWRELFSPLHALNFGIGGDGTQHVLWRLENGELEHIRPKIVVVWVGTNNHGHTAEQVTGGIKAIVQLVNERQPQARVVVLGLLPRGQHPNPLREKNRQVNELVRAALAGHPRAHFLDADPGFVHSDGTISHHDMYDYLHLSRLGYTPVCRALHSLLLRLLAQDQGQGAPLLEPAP
# PAFAH2 inh: PAFAH2 (human) inhibition; Q99487; recombinant PAFAH2, FP-rhodamine activity probe, fluorescence polarization; inhibition, % at 3.39 µM; 0.99% of 340,000 active;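 active = inhibition above the mean over all tested compounds plus 3 SD, cut at about 30% in these data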;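 also: inhibitors block probe labeling of enzyme so polarization drops; 0% = enzyme with DMSO and 100% = wells lacking PAFAH2 protein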
# VIM-2 inh: blocks Pseudomonas aeruginosa VIM-2 metallo-beta-lactamase; purified VIM-2, nitrocefin hydrolysis, epi-absorbance fluorescence; inhibition, % at 5.6 µM; 0.89% of 290,000 active; AID 1527;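 active = inhibition above the mean of all tested compounds plus 3 SD, cutoff set per screening run, cut at about 7.5% in these data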;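 also: red hydrolysis product quenches plate fluorescence so inhibitors raise well fluorescence; 0% = enzyme with DMSO and 100% = DMSO without enzyme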
# pPAFAH FP inh: inhibitors of human plasma PAF acetylhydrolase (pPAFAH). recombinant pPAFAH, FP-rhodamine probe fluorescence polarization. inhibition, % at 3.39 µM. 1.5% of 330,000 active;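 active = inhibition above the mean inhibition across the screen plus 3 SD, cut at about 25% in these data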;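 also: inhibitors block binding of the rhodamine activity-based probe so polarization drops; 0% = enzyme with DMSO and 100% = wells lacking pPAFAH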
# PAFAH1B2 inh: inhibitors of human PAFAH1B2 | P68402 | AID 492953 | inhibition, % at 3.39 µM | recombinant PAFAH1B2, FP-rhodamine activity probe, fluorescence polarization | 1.2% of 340,000 active;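 active = inhibition above the mean of all tested compounds plus 3 SD, cut at about 24% in these data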;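 also: 0% = enzyme with DMSO and 100% = wells lacking PAFAH1B2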
# Target sequence (P68402 whole entry, looked up): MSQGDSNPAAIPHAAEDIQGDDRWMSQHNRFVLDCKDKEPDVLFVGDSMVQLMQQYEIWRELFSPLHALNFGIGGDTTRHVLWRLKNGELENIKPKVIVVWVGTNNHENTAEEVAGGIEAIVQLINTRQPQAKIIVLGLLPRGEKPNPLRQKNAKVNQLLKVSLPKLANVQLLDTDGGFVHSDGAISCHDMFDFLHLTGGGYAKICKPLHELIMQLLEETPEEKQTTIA
# pPAFAH confirm: pPAFAH (human) inhibition, confirmed. inhibition, % at 3.39 µM. shares compounds with pPAFAH FP inh. 72% of 2,300 active. recombinant pPAFAH, FP-Rh probe fluorescence polarization. AID 463230;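 active = mean inhibition of the triplicate above the hit cutoff set for the earlier primary screen, cut at about 25% in these data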;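 also: 0% = enzyme with DMSO and 100% = wells lacking pPAFAH enzyme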
# Active calls of the source: *; x = no result shown. This is a sample that favours compounds with a hit; in the whole collection about 3.6% have one here.
SMILES,IMP-1 inh,PAFAH1B3 FP inh,PAFAH2 inh,VIM-2 inh,pPAFAH FP inh,PAFAH1B2 inh,pPAFAH confirm
O=C(/C=C/c1ccco1)NC(=S)Nc1ccc(N2CCCC2)cc1,1,1,1,0,47*,2,14
CCNCC(=O)N1c2ccccc2CCc2ccc(NC(C)=O)cc21,1,4,2,2,5,0,x
Cc1c(Br)c(O)c(Br)c2sc(=O)oc12,-2,14,-1,3,84*,7,24
O=C(O)CN1C(=O)/C(=C\c2cc(Br)ccc2OCc2ccccc2F)SC1=S,-1,5,31*,-2,52*,4,67*
O=C1CC(=O)Nc2cc(S(=O)(=O)NCc3cccs3)ccc2N1,1,0,1,-3,65*,1,2
Nc1cc(S(=O)(=O)N2CCOCC2)ccc1Oc1cccc(Br)c1,x,5,0,x,x,2,x
CCc1ccc(S(=O)(=O)/N=C2\C=C(Nc3ccc(O)cc3)C(=O)c3ccccc32)cc1,-6,66*,37*,-5,35*,31*,33*
Cn1c(CN2CCCC2)nc2cc(NS(=O)(=O)c3ccc(Cl)cc3)ccc21,-5,2,-11,-5,9,16,x
O=C(O)c1cc(N/N=C/c2ccc(N3CCOCC3)s2)ccc1Cl,-2,9,16,-1,74*,1,19
CN(C(=O)CSc1nncc2ccccc12)c1ccccc1,x,x,x,x,1,x,x
COc1cc([N+](=O)[O-])cc(/C=N/NC(=O)c2cc(-c3ccccc3)nc3ccccc23)c1O,-4,-1,4,-4,36*,-8,35*
O=C(c1ccccc1)c1nn(-c2ccccc2)c2nnc(Cc3ccccc3)c(=O)n12,-7,3,27,-3,41*,-1,30*
CSc1ncccc1C(=O)OCC(=O)NCCCc1ccccc1,x,1,4,x,4,3,x
CCN(c1ccccc1)S(=O)(=O)c1cccc(C(=O)NCC(c2cccs2)N2CCOCC2)c1 (configuration not stated),x,2,6,x,1,2,x
Cc1ccc(-n2nc(C(=O)O)cc2-c2ccccc2)cc1,1,6,5,-2,6,19,x
COc1ccccc1S(=O)(=O)Cc1ccc(C(=O)NC2CC2)o1,-6,8,-3,-2,4,-6,x
CCN1C[C@@H]2[C@@H]3C(=O)N(C)C(=O)[C@@H]3[C@](C)(C1=O)N2C(=O)c1ccc(C)cc1,x,6,-1,x,x,-1,x
CCOc1ccc2nc3cc(NCc4ccc(OC)cc4)ccc3c(N)c2c1,-1,18,12,-1,38*,5,11
COc1cc(NS(=O)(=O)c2ccc(NC(=O)CCC(=O)O)cc2)nc(OC)n1,-1,7,5,-1,3,1,x
Cc1cc2nc3c(=O)n(CCc4ccccc4)c(=O)[nH]c3nc2cc1N,3,12,26,5,56*,9,20
Cc1ccc(S(=O)(=O)Nc2ccc(C(=O)N3CCN(c4ccccc4O)CC3)cc2)cc1[N+](=O)[O-],x,-3,10,x,16,1,x
Cc1cc(/C=C2\SC(=S)NC2=O)c(C)n1-c1ccc(O)cc1,-1,12,21,8.1*,35*,12,45*
O=C(CCCCl)NC1=NN(c2ccccc2)C(=O)C1,-6,-4,-7,-2,9,3,x
Cc1ccccc1-n1c(SCC(=O)N2CCOCC2)nc(O)cc1=O,-2,2,5,4,39*,0,8
Cc1cc2nc3c(=O)[nH]c(=S)[nH]c3nc2cc1NC(=O)C(F)(F)F,1,9,-1,-4,79*,5,5
C/C(=N\NC(=O)c1cc2ccccc2cc1O)c1ccc(C)o1,-1,4,4,-1,41*,10,5
CCCCn1c(SCC(=O)c2ccc(O)c(O)c2)nc2ccsc2c1=O,-3,2,28,1,42*,15,88*
